# Shown is part of a subset that was picked to be rich in hits.
# CHOP inh = inhibitors of CHOP promoter induction, primary screen, cell-based, unfolded protein response, luciferase reporter; 220,000 compounds, 3.8% hits; inhibition, % at 10 µM; AID 2732, 2010; CHO-K1 CHOP-promoter luciferase, tunicamycin-induced, 15-18 h;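 active means compounds that reduced the stress-induced luciferase reporter signal by more than about 70% of percent inhibition, limit read from the data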
# 697 NFkB inh = inhibitors of PMA/ionomycin-induced NF-kB reporter, 697 cells, primary screen, B-cell NF-kB inhibitor project, cell-based, luminescence, uHTS; 330,000 compounds, 0.33% hits; 697 B-cell NF-kB luciferase reporter, 16 h; AID 435022, 2010; inhibition, % at 4 µM; in the data active means inhibition above about 35%
# CHOP UPR activ = activators of apoptotic CHOP UPR arm, primary screen, cell-based, CHO-CHOP luciferase reporter, luminescence, uHTS | UPR activation; percent of tunicamycin response over DMSO baseline | activation, % at 10 µM | 330,000 compounds, 0.34% hits | AID 449763, 2010;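 active means at 10 µM dose, activation of 40% or more, normalized to positive control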
#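 Evaluation: % reporter activation, DMSO baseline versus tunicamycin full activation; System: CHO-CHOP luciferase reporter cell line; Input: 500 cells/well; Incubation: 6 h compound treatment, 37 °C; Measured by: Steady-Glo luciferase luminescence; Dosing: one dose, 10 µM in 0.5% DMSO; Buffer or medium: F12 medium, 10% FBS; Benchmarks: positive tunicamycin 10 µg/mL, negative DMSO alone.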
# XBP1 UPR activ = activators of adaptive XBP1 UPR arm, primary screen, cell-based, CHO-XBP1 luciferase reporter, luminescence, uHTS; IRE1-XBP1 UPR activation; percent of tunicamycin response, DMSO as zero; 330,000 compounds, 0.33% hits; activation, % at 20 µM; AID 463104, 2010;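 active means versus positive control, 20 µM dose yields 30% or more activation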
#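 Assay system: CHO-XBP1 luciferase reporter cells; Schedule: 6 h treatment, 37 °C; Detection: glow luminescence from Steady-Glo reagent; Benchmarks: high control tunicamycin 10 µg/mL final, low control DMSO vehicle only.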
# Jurkat NFkB inh = inhibitors of induced NF-kB luciferase reporter, primary screen, TCR NF-kB activation inhibitor project, cell-based, luminescence, uHTS; AID 435003, 2010; 330,000 compounds, 0.53% hits; inhibition, % at 4 µM; Jurkat, PMA/ionomycin-induced NF-kB luciferase reporter; in the data active means inhibition above about 50%
# 697 NFkB conf = PMA/ionomycin-induced NF-kB reporter inhibitors, 697 retest, confirmation, B-cell NF-kB inhibitor project, cell-based, luminescence, single concentration; shares compounds with 697 NFkB inh; 2,000 compounds, 35% hits; inhibition, % at 4 µM; 697 B-cell NF-kB luciferase, 16 h; in the data active means inhibition mostly above about 28%, no sharp cut-off; inactive means mostly below about 22%
# Hits are given with their value; 0 = inactive; - = no result shown.
SMILES,CHOP inh,697 NFkB inh,CHOP UPR activ,XBP1 UPR activ,Jurkat NFkB inh,697 NFkB conf
CC(C)CCn1nnnc1C(C(C)C)N1CCC(C(N)=O)CC1 (configuration not stated),0,0,0,0,0,-
CC(Sc1ccccc1)C(=O)N1CCN(S(=O)(=O)c2ccccc2F)CC1 (configuration not stated),-,0,0,0,0,-
COc1ccc(CCNC(=O)CSc2nnc(Cc3cccn3C)n2C)cc1OC,0,0,0,0,0,-
Cc1ccc(NC(=O)CCNS(=O)(=O)c2ccc3c(c2)oc(=O)n3C)cc1,0,40.8,0,0,0,0
Cc1cc(C)c(OCC(=O)Nc2ccccc2N2CCCCC2)c(C)c1,-,0,0,0,0,-
O=C(/C=C/c1ccccc1Cl)c1ccc(O)cc1,0,0,0,0,0,-
COc1cc2c(cc1OC)C(COc1ccccc1OC)N(C(C)=O)CC2 (configuration not stated),-,0,0,0,0,-
COc1ccc2cc(C#N)c(SCC(=O)N3CCCC3)nc2c1,0,0,0,0,0,-
Cc1ccc2nc(NC(=O)CCCc3nc4ccccc4s3)sc2c1,0,0,0,0,0,-
COC(=O)c1cc(NC(=O)Nc2cc(OC)ccc2OC)cc(C(=O)OC)c1,78,39,0,0,0,34
Cc1cc2cc(CN(CC3CCCO3)C(=O)c3cnccn3)c(=O)[nH]c2cc1C (configuration not stated),0,36,0,0,0,0
Cn1c(=O)cc(SCC(=O)N2CCN(Cc3ccc4c(c3)OCO4)CC2)c2ccccc21,0,0,0,0,0,-
CCN(CC(=O)NCc1cccs1)C(=O)c1ccc(-c2ccc(F)cc2)o1,-,0,0,0,0,-
COc1ccc(NC(=S)NNc2ccc([N+](=O)[O-])cc2S(=O)(=O)Nc2ccc(C)cc2C)cc1,0,0,0,0,0,-
Nc1nnc(/C=C/c2ccccc2Cl)s1,0,0,0,0,0,-
CC1CCCC(C)N1C(=O)COC(=O)CSc1ccc(C(N)=O)cc1[N+](=O)[O-] (configuration not stated),-,35.1,0,0,0,0
Cn1c(=O)cc(SCC(=O)N2CCN(C3CCCCC3)CC2)c2ccccc21,-,37.9,0,0,0,0
CSc1ccccc1NC(=O)COc1ccc(Cl)cc1Cl,0,0,0,0,0,-
O=C(c1ccc(Cn2c(=S)[nH]c3cc4c(cc3c2=O)OCO4)cc1)N1CCN(c2ncccn2)CC1,0,55.6,0,0,0,0
Cn1c(=O)c2c(nc(N3CCN(c4ccc([N+](=O)[O-])cc4)CC3)n2C)n(C)c1=O,0,0,0,0,0,-
Cc1cc(Cl)ccc1OCC(=O)NCCCCc1ccccc1,0,0,0,0,0,-
CCOC(=O)N1CCN(C(=O)Nc2ccc3nc(C)c(C)nc3c2)CC1,0,36.7,0,0,0,0
O=[N+]([O-])c1ccc(N/N=C/c2cccc(O)c2)cc1,-,0,0,0,0,-
Cc1ccc(O)c(-c2cc(C(F)(F)F)[nH]n2)c1,0,40.0,0,0,0,0
Cc1ccccc1CN(C)C(=O)CNC(=O)c1ccc2ccccc2c1,-,0,0,0,0,-
SMILES,CHOP inh,697 NFkB inh,CHOP UPR activ,XBP1 UPR activ,Jurkat NFkB inh,697 NFkB conf
O=C(CN1C(=O)c2ccccc2S1(=O)=O)c1ccccc1,0,0,0,0,0,-
CSc1ccc(C2NN=C(c3ccccc3)S2)cc1 (configuration not stated),-,0,0,0,0,0
CCn1c(=O)cc(SCC(=O)N2CCCCC2)c2ccccc21,0,58.4,0,0,0,42.5
CN=c1scc(C)n1/N=C/c1ccc(O)cc1,0,0,0,0,0,-
Cc1nc2cc(-c3cccc(F)c3)nn2c(C)c1CCC(=O)NC(C)CCc1ccco1 (configuration not stated),81.7,41.8,0,0,0,37.2
NC(=O)c1cc[n+](CC2=C(C(=O)O)N3C(=O)[C@@H](NC(=O)[C@@H](c4ccccc4)S(=O)(=O)[O-])[C@H]3SC2)cc1,0,-,-,-,-,-
CCSc1ncc(Cl)c(C(=O)Nc2sc3c(c2C(=O)NCc2cccnc2)CCCC3)n1,0,38.0,0,0,0,24.6
Cc1csc(SCC(=O)c2cc(C)n(Cc3cccs3)c2C)n1,76,0,0,0,0,0
Cc1nn(CC(=O)NCCC2=CCCCC2)c(C)c1[N+](=O)[O-],-,0,0,0,0,-
N=c1ccn(Cc2c(Cl)cccc2Cl)cc1,0,46.6,0,0,0,56.9
CCOc1ccc2nc(NC(=O)C3CSC4(C)CCC(=O)N34)sc2c1 (configuration not stated),-,0,0,0,0,-
COC(=O)c1c(NC(=O)c2ccco2)sc2c1CCN(C(C)=O)C2,-,38.3,0,0,0,0
CCOc1ncccc1C(=O)Nc1nnc(C2CC2)s1,0,38.9,0,0,0,0
CCOC(=O)C(=CNc1cc(C)ccc1C)C(=O)OCC,88.0,37.5,0,0,0,29.2
COCCNC(=O)/C(C#N)=C/c1ccc(-c2ccc(OC)cc2[N+](=O)[O-])o1,0,35.4,0,0,0,0
NC(=S)NCCCC(N)C(=O)O (configuration not stated),0,-,-,-,-,-
COc1ccc(-c2nc(N)n(C(=O)Cc3ccccc3)n2)cc1,0,0,0,0,0,-
Cc1cccc2c(=O)c(C(=O)NCCCN3CCOCC3)c[nH]c12,0,0,0,0,0,-
COc1cc(-c2noc(C)c2/C=C/c2ccc(C(=O)O)cc2)cc(OC)c1OC,-,37,0,0,0,0
COc1cccc(-c2nnc3n2N=C(c2cc(OC)ccc2OC)CS3)c1,0,0,0,0,0,-
N=c1ccn(Cc2ccccc2Cl)cc1,0,46.2,0,0,0,48.5
CN(CC(=O)N1CCc2ccccc2C1)c1ccccc1,-,0,0,0,0,-

# Assay outcomes (PubChem)
